Holding throughout (assay type): functional
The subject of assay [1] is Radical scavenging activity. As to the kind of experiment: Antioxidant activity assessed as DPPH radical scavenging activity in chloroform solution at 100 ug/mL. (In general: The DPPH test is a chemical assay of radical scavenging.)
In assay [2] the test system is Radical scavenging activity. As to the kind of experiment: Antioxidant activity assessed as DPPH radical scavenging activity in chloroform solution at 25 ug/mL.
The test system of assay [3] is Radical scavenging activity. In words: Antioxidant activity assessed as DPPH radical scavenging activity in chloroform solution at 50 ug/mL.
For assay [4], the system named is Radical scavenging activity. In words: Antioxidant activity assessed as DPPH radical scavenging activity in chloroform solution at 10 ug/mL.
Assay [5] has as its system Radical scavenging activity. In words: Antioxidant activity assessed as DPPH radical scavenging activity in ethanol solution at 50 ug/mL. The gist of the method: (§1)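 Compound dissolved in ethanol, then ethanolic DPPH added. Incubated 30 min in the dark. DPPH decrease read as absorbance at 517 nm against an ethanol blank, with ascorbic acid as reference. % activity = [(A0 − Ai)/A0] × 100, where A0 is absorbance without compound and Ai with compound. IC50 taken from activity across concentrations.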

In assay [6] the test system is Radical scavenging activity. As to the kind of experiment: Antioxidant activity assessed as DPPH radical scavenging activity in ethanol solution at 100 ug/mL. The gist of the method: as §1
Assay [7] relates to Radical scavenging activity. As to the kind of experiment: Antioxidant activity assessed as DPPH radical scavenging activity in chloroform solution at 5 ug/mL.
In assay [8] the test system is Radical scavenging activity. As to the kind of experiment: Antioxidant activity assessed as DPPH radical scavenging activity in ethanol solution at 25 ug/mL. In outline:
as §1

Assay [9] relates to Radical scavenging activity. In words: Antioxidant activity assessed as DPPH radical scavenging activity in ethanol solution at 5 ug/mL. In outline:
as §1

Assay [10] has as its system Radical scavenging activity. As to the kind of experiment: Antioxidant activity assessed as DPPH radical scavenging activity in ethanol solution at 10 ug/mL. In outline: as §1
A short description of assay [11]: Antioxidant activity assessed as ABTS radical scavenging activity at 5 ug/mL. In outline:
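ABTS radical cation solution diluted in ethanol to an absorbance of 0.7–0.9 at 734 nm, 30 °C. Equal volume added to ethanolic compound solution (5 µg/mL). Absorbance read after 1 min and converted to percent inhibition.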

The subject of assay [12] is Radical scavenging activity. In words: Antioxidant activity assessed as DPPH radical scavenging activity in chloroform solution.
Assay [13] has as its system Radical scavenging activity. In words: Antioxidant activity assessed as DPPH radical scavenging activity in ethanol solution. The gist of the method:
as §1

SMILES strings stand for the structures. ≈ marks a conversion by molar mass, not a printed value. Calls of active or inactive are those of the source. The calls are words filed in the database; no cut-off is given here.

By IC50 is commonly meant the concentration at which inhibition is half-maximal.

On to `Cc1cc(/N=C/c2cc(Br)cc(Br)c2O)c(C(C)C)cc1O`, for which the Activity in assay [1] is 88.5%; in assay [2], 65.8%; in [3], 77.4%; in assay [4] it was 44.4%; in assay [5], 79.3%; in assay [6] it was 90.8%. Also, the Activity in assay [7] amounted to 28.1%; in [8] it was 72%; in assay [9], 31.5%; in assay [10] it was 47.3%. The outcome in assay [11] was Active. Besides, the results for the IC50 in [12] and in assay [13] were 18.73 µg/mL (≈ 43.9 µM) and 11.97 µg/mL (≈ 28 µM), respectively.

Regarding `Cc1cc(/N=C/c2ccccc2O)c(C(C)C)cc1O`, the Activity in [1] was found to be 90.4%; in assay [2], 65.1%; in [3] it was 86.1%; in [4], 40.8%; in assay [5], 79.9%; in [6], 89.3%. For the same compound, the Activity in assay [7] was determined as 32.6%; in [8], 70.6%; in assay [9] it was 33%; in [10], 46.8%. The result in assay [11] was Active. The IC50 worked out at 16.09 µg/mL (≈ 59.7 µM) in [12] and 11.61 µg/mL (≈ 43.1 µM) in [13].

Turning to `Cc1cc(/N=C/c2cc(Br)c(O)c(Br)c2)c(C(C)C)cc1O`, the Activity in assay [1] is 91.3%; in assay [2], 69%; in assay [3], 85.8%; in [4], 45.4%; in assay [5], 88.2%; in assay [6], 95.2%. Also, the Activity turned out to be 31.7% in assay [7], 74.6% in assay [8], 33.3% in [9] and 47.6% in assay [10]. Further, the result in assay [11] was Active. The IC50 stood at 12.6 µg/mL (≈ 29.5 µM) in assay [12] and 7.85 µg/mL (≈ 18.4 µM) in assay [13].

For the compound `COc1ccc(/C=N/c2cc(C(C)C)c(O)cc2C)cc1OC`, the Activity in assay [1] was 88.9%; in assay [2] it was 72%; in assay [3] it was 85.2%; in assay [4], 41.9%; in assay [5], 84.1%; in assay [6], 89.4%. Moreover, the Activity in assay [7] worked out at 20.6%; in [8] it was 73.4%; in assay [9] it was 19.7%; in assay [10], 43.3%. The outcome in assay [11] was Active. The IC50 in assay [12] was determined as 19.12 µg/mL (≈ 61 µM); in [13] it was 18.66 µg/mL (≈ 59.5 µM).

(Values after ChEMBL document CHEMBL2311257, “Synthesis and antioxidant activity of thymol and carvacrol based Schiff bases” (Bioorg Med Chem Lett, 2013).)
